# According to PubChem BioAssay AID449757 (Broad Institute, 2010):
# The source made the active and inactive calls.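 How the source made its calls: active means compounds whose fitted caspase activation midpoint falls no more than tenfold above the top tested dose; inconclusive means flat fit with activity between 30 and 70 percent, or failed fit; inactive means the rest.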
# Tested on: MEF Flag-A1-IRES-BIM, caspase-Glo luminescence, 3 h
# Experiment: caspase activation in A1/BIM-primed MEFs, dose response, A1 (Bcl2A1) inhibitor project, cell-based, alternate construct, luminescence (AID 449757)
# Method in brief: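 System: Flag-A1-IRES-BIM-primed MEF cells; Doses: 100 nL compound added per well by pin transfer; Times: 3 h at 37 °C, then 1 h detection at room temperature; Measured by: luminescent caspase activity measurement with CaspaseGlo reagent.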
row,SMILES,AC50
1,Cc1ccc(NC(=O)c2ccc(N/N=C/c3cccc(O)c3)c([N+](=O)[O-])c2)cc1,34.6 µM
2,CCOC(=O)C(C(=O)OCC)c1cc(Br)c2noc3c2c1C(=O)c1ccccc1-3,14.8 µM
3,Cc1ccc(C)c(NC(=S)NC(NC(=O)Cc2cccc3ccccc23)C(Cl)(Cl)Cl)c1 (centres undefined),13.2 µM
4,O=C(Nc1ccc([N+](=O)[O-])cc1)C(Cc1ccccc1)N1C(=O)c2cccc3cccc(c23)C1=O (centres undefined),> 35 µM (inactive)
5,Cc1ccc(C(=O)/C=C/C(=O)c2ccc(C)cc2)cc1,5.64 µM
6,Oc1[nH]c2ccc(Br)cc2c1N=NC(=S)Nc1ccc(F)cc1,> 35 µM (inactive)
7,CCOc1cc(/C=C2/C(=N)N3C=CSC3=NC2=O)ccc1OCCCOc1ccccc1C,35.4 µM
8,Cc1ccc(S(=O)(=O)c2nnn3c2nc(Nc2cccc(C)c2)c2ccccc23)cc1,> 35 µM (inactive)
9,COc1cc2ncnc(NCc3ccc(F)cc3)c2cc1OC,> 35 µM (inactive)
10,CCOC(=O)/C=c1\s/c(=C\c2ccc(C(=O)OC)cc2)c(=O)n1CC(=O)Nc1ccccc1,> 35 µM (inactive)
11,CCOC(=O)Cc1csc(/N=C/c2c(O)n(-c3ccc(C)c(C)c3)c(=O)c3ccccc23)n1,15.9 µM
12,O=S1(=O)CCOC[C@H](CC2CCCCC2)N1Cc1cccc(Cl)c1,> 35 µM (inactive)
13,COc1cc2c(-c3ccccc3)c(C)oc2cc1/C=N/NC(N)=S,> 35 µM (inactive)
14,Cc1ccc(-c2nc(NC(=O)c3nn(C)cc3[N+](=O)[O-])sc2C)cc1C,3.62 µM
15,Cc1ccc(C(=O)/C=C\C(=O)c2ccc(C)cc2)cc1,36.7 µM
16,O=c1c(Cl)c(Cl)cnn1Cc1ccccc1Cl,> 35 µM (inactive)
17,O=[N+]([O-])/C=C/c1cn(Cc2ccc(Cl)cc2)c2ccccc12,15.9 µM
18,CC(=O)OC(C)(C)/C=C/C(=O)C(C)(O)C1[C@H](O)C[C@@]2(C)C3CC=C4C(CC[C@@H](O)C4(C)C)[C@]3(CO)C(=O)C[C@]12C (some centres undefined),> 35 µM (inactive)
19,COc1ccc(NC(=O)c2cccc3c2C(=O)c2ccc(-c4ccc(F)cc4OCc4ccccc4)cc2S3(=O)=O)cc1,> 35 µM (inactive)
20,COCc1cc(C)nc(SCC(=O)Nc2nc(C)cs2)c1C#N,> 35 µM (inactive)
21,Clc1ccccc1CN(Cc1ccccc1)c1ncnc2nc[nH]c12,> 35 µM (inactive)
22,O=[N+]([O-])/C=C/c1ccc2c(ccn2Cc2ccccc2)c1,13.4 µM
23,COc1ccc(NC(=O)CSc2nc3ccc(Nc4nc(N5CCOCC5)nc(N5CCOCC5)n4)cc3s2)cc1,> 35 µM (inactive)

row,SMILES,AC50
1,O=C(Nc1ccc2oc(-c3cccc(F)c3)nc2c1)c1ccccc1F,> 35 µM (inactive)
2,COc1ccc2[nH]c3c(=O)n(/N=C/[C@H]4C(C)C=C(C)CC4C)c(=O)[nH]c3c2c1 (some centres undefined),11 µM
3,O=C(CCl)N=c1sccn1Cc1ccccc1Cl,> 35 µM (inactive)
4,COc1cc(SC#N)ccc1N=Cc1c(C)[nH]n(-c2ccc(C)cc2)c1=O,25.3 µM
5,COc1ccc(S(=O)(=O)N2CC(O)CC2C(=O)OCC(=O)Nc2ccc(Cl)cn2)cc1 (centres undefined),> 35 µM (inactive)
6,CCCc1ccc(OCc2ccc(C(=O)N/N=C/c3cccc([N+](=O)[O-])c3)o2)c(OC)c1,6.57 µM
7,Cc1ccc2c(c1)C(=O)C(=O)N2Cc1ccc(Br)cc1,> 35 µM (inactive)
8,COc1cc(-c2cc(-c3ccccc3)nc(SCC(=O)Nc3nccs3)c2C#N)cc(OC)c1OC,> 35 µM (inactive)
9,COc1ccc(-c2ccc3c(c2)S(=O)(=O)c2cccc(C(=O)NCCOc4ccccc4)c2C3=O)cc1OC,> 35 µM (inactive)
10,COc1ccc(-c2cc3ccccc3oc2=O)cc1NC(=S)NC(=O)c1ccc2c(c1)OCCO2,6.36 µM
11,N#Cc1c(C(F)(F)F)cc(-c2ccccc2)nc1SCC(=O)Nc1sc2c(c1C#N)CCC2,> 35 µM (inactive)
12,COC(=O)c1ccc2c(c1)C(C)(C)C(/C=C/c1ccccc1O)=[N+]2C,11.3 µM
13,CCOC(=O)/C(=C\c1ccc([N+](=O)[O-])cc1)C(=O)c1cc(C(C)=O)c(Nc2ccccc2)s1,1.81 µM
14,CCOc1cccc(C(=O)Nc2cccc(-c3nnc(-c4ccc(C)cc4)o3)c2)c1,8.37 µM
15,COc1cccc(C(=O)C(C#N)=C(SC)SC)c1,> 35 µM (inactive)
16,Cc1cc(C)cc(Cn2ncc(Cl)c(Cl)c2=O)c1,> 35 µM (inactive)
17,Cc1cc(NC(=O)CSc2nc3cc(Cl)ccc3c(=O)n2Cc2ccco2)no1,> 35 µM (inactive)
18,C=CC(=O)Nc1ccc(CN2C(=O)N(c3c(Cl)c(OC)cc(OC)c3Cl)Cc3cnc(NCCCCN(CC)CC)nc32)cc1,> 35 µM (inactive)
19,C/C1=C\[C@@H](C)C/C=C/[C@H]2[C@@H]3O[C@]3(C)[C@@H](C)[C@H]3[C@H](Cc4c[nH]c5ccccc45)NC(=O)[C@]32C(=O)/C=C/C(=O)[C@@H]1O,9.84 µM
20,Cc1ccc(NC(=S)NC(NC(=O)Cc2cccc3ccccc23)C(Cl)(Cl)Cl)cc1 (centres undefined),20.2 µM
21,C=C1CCc2c([nH]c3ccc(OCC(C)C)cc23)C1=O,8.5 µM
22,O=C(c1ccc(COc2ccc3ccccc3c2)o1)N1N=C(C(F)F)CC1(O)C(F)F (centres undefined),> 35 µM (inactive)
23,COc1ccc(C=C2C=C(C(C)(C)C)C(=O)C(C(C)(C)C)=C2)cc1OC,3.49 µM

row,SMILES,AC50
1,COc1cc(C(=O)Nc2cc3c(cc2N2CCCCC2)n(C)c(=O)n3C)cc(OC)c1OC,> 35 µM (inactive)
2,CN(C)C/C=C(\c1ccc(Br)cc1)c1cccnc1,> 35 µM (inactive)
3,COc1cc(NC(=O)c2ccc(C)cc2C)ccc1NC(=O)c1cc2ccccc2o1,32.3 µM
4,CCC(Sc1nc2cc3c(cc2c(=O)n1Cc1ccco1)OCO3)C(=O)Nc1cccc(OC)c1 (centres undefined),> 35 µM (inactive)
5,O=C(NC[C@H]1CCCO1)c1cccc2c1C(=O)c1ccc(-c3ccc(F)cc3OCc3ccccc3)cc1S2(=O)=O,> 35 µM (inactive)
6,COc1ccc(C2Nc3ccc4ccccc4c3-c3c2c(=O)oc2ccccc32)cc1 (centres undefined),14.9 µM
7,CC(C)(C)C1CCc2onc(C(=O)Nc3cccc(O)c3)c2C1 (centres undefined),> 35 µM (inactive)
8,CC(C)CCN(C(=O)Cc1ccc(Cl)c(Cl)c1)c1c(N)n(Cc2ccccc2)c(=O)[nH]c1=O,16.9 µM
9,CC(C)(C)[C@H](N)C(=O)N[C@H]1CCC2C3CC=C4C[C@@H](O)CC[C@]4(C)C3CC[C@@]21C (some centres undefined),> 35 µM (inactive)
10,CC1=CC(=O)C(C(C)C)=C/C1=N/OS(=O)(=O)c1ccccc1,6.53 µM
11,CCOC(=O)c1ccc(-c2ccc(/C=N/NC(=O)CN(c3cccc(C)c3)S(C)(=O)=O)o2)cc1,36.2 µM
12,CCC1CCCCN1S(=O)(=O)c1ccc(NC(=O)c2nc(S(C)(=O)=O)ncc2Cl)cc1 (centres undefined),3.73 µM
13,C#CC(=O)N(c1cc(OC)ccc1OC)C(C(=O)NC1CCCC1)c1cccs1 (centres undefined),> 35 µM (inactive)
14,CCOc1ccc(-n2c(SCC(=O)Nc3ccc(Br)cc3)nc3n[nH]c(C)c3c2=N)cc1,31 µM
15,CCOC(=O)/C(=C\c1cccnc1)C(=O)c1cc(C(C)=O)c(Nc2ccccc2)s1,4.1 µM
16,Oc1ccc(/C=N/N2CCN(C3c4ccccc4-c4ccccc43)CC2)cc1O,24 µM
17,N#C/C(=C\c1ccc(OCc2ccccc2)cc1)C(=O)Nc1nc2c(s1)CCN(Cc1ccccc1)C2,> 35 µM (inactive)
18,CC[C@H]1CN2CCc3cc(OC)c(OC)cc3[C@@H]2C[C@@H]1C[C@H]1NCCc2cc(OC)c(OC)cc21,> 35 µM (inactive)
19,CC(C)(C)c1ccc(C(=O)Nc2ccc(O)c3c(=O)cc(-c4cccc(Cl)c4)oc23)cc1,> 35 µM (inactive)
20,O=C1/C(=C\c2c(NCCOCCO)nc3ccccn3c2=O)SC(=S)N1Cc1ccco1,> 35 µM (inactive)
21,CC1CCc2c(sc3nc(C(C)(C)C)nc(N4CCN(C(=O)CCl)CC4)c23)C1 (centres undefined),10.2 µM
22,O=C(NC1CCCC1)c1cccc2c1C(=O)c1ccc(/C=C/c3ccccc3)cc1S2(=O)=O,7.48 µM
23,COc1ccc(C2CC(c3c(O)cc(C)oc3=O)=NCCS2)c(OC)c1 (centres undefined),> 35 µM (inactive)

row,SMILES,AC50
1,COC(=O)Cc1csc(/N=C/c2c(O)n(-c3cccc(C(F)(F)F)c3)c(=O)c3ccccc23)n1,18.1 µM
2,CC1(C)C[C@H](O)[C@]2(CO)[C@H](O)C[C@]3(C)C(=CCC4[C@@]5(C)CC[C@H](O)C(C)(C)C5CC[C@]43C)[C@@H]2C1 (some centres undefined),> 35 µM (inactive)
3,CCOC(=O)COc1ccccc1/C=C\[N+](=O)[O-],10.5 µM
4,COc1ccc(NC(=S)NC(NC(=O)/C=C/c2ccccc2)C(Cl)(Cl)Cl)cc1 (centres undefined),> 35 µM (inactive)
5,COc1cc(/C=C2/C(=N)N3C=CSC3=NC2=O)ccc1OCCCOc1cc(C)ccc1C,16.2 µM
6,CC(=O)OC(C)(C)/C=C/C(=O)[C@](C)(O)C1[C@H](O)C[C@@]2(C)C3CC=C4C(C[C@H](O)C(=O)C4(C)C)[C@]3(C)C(=O)C[C@]12C (some centres undefined),> 35 µM (inactive)
7,Cc1[nH]nc2nc(SCC(=O)NCCC3=CCCCC3)n(-c3ccc(Br)cc3)c(=N)c12,17.1 µM
8,N#CC(C#N)=C1C=CC=CN1/C(=C\c1ccccc1Cl)C(=O)c1ccccc1,3.43 µM
9,CC(C)(C)c1ccc2c(c1)OC(C(=O)N/N=C\c1ccc[nH]1)CO2 (centres undefined),> 35 µM (inactive)
10,CC1=NNC(=O)/C1=C\c1cn(-c2ccccc2)nc1-c1cccs1,14.2 µM
11,COc1ccc(-c2c(C#N)c(N)nc(Sc3ccc(Cl)cc3)c2C#N)cc1,> 35 µM (inactive)
12,Cc1ccc2c(c1)c(C1=c3ccccc3=NC1=O)c(O)n2C,> 35 µM (inactive)
13,CC1=NNC(=O)/C1=C\c1cn(-c2ccccc2)nc1-c1ccccc1,10.4 µM
14,COc1cc(NC(=O)c2cccs2)ccc1NC(=O)c1cc2ccccc2o1,> 35 µM (inactive)
15,CC(=O)Nc1ccc(NC(=O)C(C)OC(=O)/C=C/c2cn(-c3ccccc3)nc2-c2cccnc2)cc1 (centres undefined),27.5 µM
16,Nc1c(C(=O)Nc2ccc(S(=O)(=O)N3CCCC3)cc2)sc2nc3ccc(OC(F)(F)F)cc3cc12,23.3 µM
17,CCc1nc(N=Nc2c(O)[nH]c3ccccc23)c2c3c(sc2n1)CCC3,20.7 µM
18,CCc1nnc(NC(=O)CSc2nc(-c3ccccc3)cc(-c3ccc(F)cc3)c2C#N)s1,33.1 µM
19,CCc1ccc(Nc2n[n+](-c3ccccc3)c(/C=C/c3ccccc3)s2)cc1,10.3 µM
20,O=C1/C(=C/c2ccc(N3CCOCC3)o2)SC(=Nc2ccccc2)N1CCc1c[nH]c2ccccc12,> 35 µM (inactive)
